STAT1 act = STAT1 signaling activation. 200,000 tested, 2.6% active. NIH 3T3 STAT1-luciferase reporter, IFN-gamma, luminescence; 100% = IFN-gamma alone, no compound. activation (% of control), % at 5.5 µM;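 active means activation above the screen-wide mean activation plus 3 SD, cut at about 130% in these data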
NF-kB neuron act = NF-kB expression increase, human neuronal cells. NF-kB reporter expression; hits give high values. fold change at 12.5 µM. 190,000 tested, 1.6% active. AID 1239; in the data active means fold change above about 3.3
Wee1 degr inh = blocks degradation of human Wee1 kinase; 220,000 tested, 1.2% active; P30291; reporter increase, % at 5 µM; AID 1321; HeLa Luc-Wee1K328M stability, luciferase luminescence; 100% = proteasome inhibitor MG132 effect;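 active means activation above the mean of all tested compounds plus 3 SD, set per screening run, cut at about 8.8% in these data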;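 further: cells exposed to compound for 20 h before luminescence read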
p97 ATPase inh = blocks human p97 ATPase activity; P55072; recombinant p97 ATPase, Kinase-Glo ATP luminescence, 3 h; inhibition, % at 8 µM; 220,000 tested, 0.42% active; AID 1481; in the data active means inhibition above about 15%
APP 5'UTR act = activates APP 5'UTR luciferase reporter | activation, % at 2 µM | 190,000 tested, 1% active | AID 1276 | SH-SY5Y APP 5'UTR luciferase reporter, luminescence; zero percent = DMSO vehicle wells;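 active means activation above a set limit, based on mean plus 3 SD of controls, cut at about 140% in these data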
Mdm2 ligase inh = blocks human Mdm2 ubiquitin ligase activity. Q00987. cell-based MDM2 ubiquitination luciferase reporter, 2 h; 0 = plate control, 100 = twice control, blank-subtracted. signal enhancement, % at 5 µM. 210,000 tested, 0.11% active;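 active means signal enhancement of 30% or more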;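 further: luminescence tracks abundance of the self-degrading MDM2-luciferase fusion protein; higher signal means inhibition of MDM2 E3 ligase activity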
Target sequence (Q00987 whole entry, looked up, the tested form may be a part): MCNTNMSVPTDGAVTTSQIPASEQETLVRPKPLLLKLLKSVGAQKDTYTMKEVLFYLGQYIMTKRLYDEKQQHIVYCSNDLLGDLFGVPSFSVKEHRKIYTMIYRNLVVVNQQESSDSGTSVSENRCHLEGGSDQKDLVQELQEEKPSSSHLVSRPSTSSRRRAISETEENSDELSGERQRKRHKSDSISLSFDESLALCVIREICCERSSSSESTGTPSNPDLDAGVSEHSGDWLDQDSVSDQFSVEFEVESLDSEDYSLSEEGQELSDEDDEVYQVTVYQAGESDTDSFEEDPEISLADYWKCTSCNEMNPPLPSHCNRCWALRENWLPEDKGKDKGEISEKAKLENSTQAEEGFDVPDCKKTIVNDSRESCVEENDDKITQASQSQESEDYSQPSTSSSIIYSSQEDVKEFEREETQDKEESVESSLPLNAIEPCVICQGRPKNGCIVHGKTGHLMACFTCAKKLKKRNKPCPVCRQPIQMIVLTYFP
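Assay system: stable mammalian line carrying autodegrading MDM2–luciferase fusion reporter; amount: 2000 cells seeded into each well; buffer or medium: DMEM; benchmarks: plate control and blank wells; signal: luciferase luminescence; timing: 2 h compound exposure at 37 °C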
Hits are given with their value; i = inactive; nt = no result given. Hits are enriched below; roughly 4.6% of the tested compounds scored in any of these assays.

SMILES	STAT1 act	NF-kB neuron act	Wee1 degr inh	p97 ATPase inh	APP 5'UTR act	Mdm2 ligase inh
C/C(=C\c1ccccc1)C(=O)NCCc1ccccc1	i	4.5	i	i	177	i
COc1ccccc1-c1nnc2n1N=C(c1ccc(O)c(O)c1)CS2	i	3.4	i	i	i	i
CCOC(=O)/C=C(\C)N1N=C(c2ccccc2)CC1c1ccccc1 (stereo not drawn)	142	i	i	i	i	i
CN1CCN(c2nc(-c3cccnc3)nc3ccccc23)CC1	i	i	i	i	i	i
O=C(O)C1Nc2c(O)cccc2C2C=CCC12 (stereo not drawn)	i	i	i	23	i	i
COc1cc(OC)nc(/N=C/N(C)C)n1	i	i	32.5	i	i	i
Cc1nn(C)c(C)c1/C=C/C(=O)c1cccs1	i	i	i	i	i	nt
Cc1cc(O)cc2c(=O)c3ccccc3sc12	i	i	i	i	i	i
CCn1cc(/C=C/C(=O)c2ccc(O)cc2)c(C)n1	i	3.6	i	i	i	i
Cc1c(C(=O)NCC2COc3ccccc3O2)oc2ccc(S(=O)(=O)N3CCOCC3)cc12 (stereo not drawn)	i	i	9.1	i	i	i
O=C(Cc1cccc2ccccc12)NCCOc1ccccc1F	i	i	i	i	i	i
O=[N+]([O-])c1nn(-c2ccc(Cl)cc2)n(O)c1=NCc1ccncc1	i	i	i	i	i	i
COc1ccc(Nc2cc(C(=O)NCc3ccco3)c3ccccc3n2)cc1	i	i	10.8	i	i	i
Cc1csc2c(N(C)CCO)ncnc12	nt	nt	i	i	nt	i
O=C(O)c1ccc(S(=O)(=O)c2ccc3c(c2)C(=O)N(CC2CCCO2)C3=O)cc1 (stereo not drawn)	i	i	i	i	i	i
O=C(CNC(=S)N(Cc1ccccc1)Cc1ccccc1F)NCCc1ccccc1	i	i	i	i	i	i
Cc1cccc(C)c1N1CCN(C(=O)N2CCOCC2)CC1	i	i	i	i	i	i
COc1ccc(Cc2c(O)nc(SCC(=O)NC(C)(C)C)[nH]c2=O)cc1	i	i	i	i	i	i
COC(=O)C1=NN(c2cccc(C)c2)C2C(=O)N(c3ccccc3OC)C(=O)C12 (stereo not drawn)	i	i	i	i	i	i
Cc1ccc(/C(N)=N/OC(=O)Cc2ccccc2)cc1	132.9	i	i	i	i	i
O=C(Nc1ccc(F)cc1)/C(Cl)=C/c1ccccc1	150	7.3	i	i	188	i
Fc1ccccc1NC(=S)N1CCC(c2ccccc2)C1 (stereo not drawn)	146	i	i	i	i	nt
Oc1ccc(N=Nc2n[nH]c(-c3ccc(Br)cc3)n2)cc1	i	i	i	i	i	i
O=C(Nc1ccc(Cl)cn1)Nc1ccc(Cl)cn1	i	i	i	i	i	i
COC(=O)/C(=C\Nc1ccccc1N)c1ncc(C(F)(F)F)cc1Cl	i	3.3	i	i	i	i
SMILES	STAT1 act	NF-kB neuron act	Wee1 degr inh	p97 ATPase inh	APP 5'UTR act	Mdm2 ligase inh
Cc1cccc(-n2ncc3c(NCc4cccnc4)ncnc32)c1	nt	nt	nt	nt	nt	i
O=C(Cc1ccc(Br)cc1)c1ccc(O)cc1O	130	i	i	i	i	i
Cc1ccc(C(=O)Nc2nnc(NC(=S)Nc3ccccc3)s2)cc1	i	i	i	i	i	i
COc1ccc(-c2cn3ccc4ccccc4c3n2)cc1	i	14	i	i	217	nt
O=C(c1cc(-c2ccccc2O)on1)N1CCc2ccccc2C1	i	i	i	i	i	i
CCn1nccc1C(=O)NC1=C(C#N)CCC1	i	i	i	i	i	i
COc1ccc(-c2cn3ccccc3n2)cc1[N+](=O)[O-]	144	i	i	i	i	i
CCc1cccc(CC)c1NC(=O)/C(C#N)=C/c1ccccc1C(F)(F)F	i	3.4	i	i	i	i
O=[N+]([O-])/C(C(Cl)=C(Cl)Cl)=C(/Sc1ccccc1)N1CCCCC1	nt	nt	i	i	nt	i
Cc1cccc(-n2ncc3c(N4CCOCC4)ncnc32)c1	i	i	i	i	i	nt
CC(C)Oc1ccc(NC(=O)c2ccncc2)cc1	i	i	i	i	i	i
O=C(NNC(=O)C1CCC(C(=O)NNC(=O)c2cccs2)CC1)c1cccs1 (stereo not drawn)	i	i	i	i	i	i
N#Cc1c(NCCCO)nc(NCc2ccccc2)c2c1CCN(Cc1ccccc1)C2	i	3.3	i	i	i	i
CCCOc1ccc(-c2cn3ccccc3n2)cc1	i	5.6	i	i	i	i
Cc1cccc(N=Nc2c(C)[nH]n(C(N)=S)c2=O)c1C	130.6	i	i	i	i	i
CCCCNC(=O)/C=C/c1ccc(S(=O)(=O)Nc2ccc(OC)cc2)cc1	i	i	i	i	i	i
COc1ccc(C(=O)/C=C/NCc2ccc(C)cc2)cc1	i	nt	i	i	i	nt
CCOC(=O)c1nnn(CC(=O)N2N=C(c3ccccc3)CC2c2ccccc2)c1C(=O)OCC (stereo not drawn)	i	i	i	i	i	i
O=C(CSc1cccc[n+]1[O-])c1cc2ccccc2o1	i	4.2	i	i	i	i
Cc1cc(C)nc(S/C=C/C(=O)c2ccc(F)cc2)n1	nt	nt	i	i	nt	59.2
c1ccc2c(NCCCN3CCOCC3)c3ccccc3nc2c1	180	i	i	i	i	i
COc1ccccc1N/C=C/c1onc(C)c1[N+](=O)[O-]	i	i	i	i	142	i
Cn1cccc1C(=O)OCc1cc(Cl)cc2c1OCOC2	145	i	i	i	i	i
O=c1c2ccccc2nnn1CSc1nnc2ccccn12	146.3	i	i	i	i	i
CC(C)CN(CC(C)C)C(=O)COc1ccccc1C(N)=O	i	i	9.9	i	i	i
SMILES	STAT1 act	NF-kB neuron act	Wee1 degr inh	p97 ATPase inh	APP 5'UTR act	Mdm2 ligase inh
c1ccc(CCNc2nc(-c3cccnc3)cs2)cc1	133.2	i	i	i	i	i
c1ccc(-c2csc(-c3ccncc3)n2)cc1	133	i	i	i	i	i
Cc1noc(C)c1COc1ccc(CC(=O)NCc2ccccc2)cc1	i	i	9.3	i	i	i
Cc1ccc(-c2c3c(=O)n(C)c(=O)n(C)c3cn2Cc2cccnc2)cc1	i	i	24	i	i	i
O=[N+]([O-])c1ccc(/C=N/N/C(=N/c2ccccn2)c2ccccn2)cc1	134.8	i	i	i	i	i
CCCCC(=O)Nc1cccc(-c2cn3ccccc3n2)c1	i	i	i	i	i	i
Cc1ccc(OCc2nc(-c3ccccn3)no2)c(Br)c1	i	4.39	i	i	149.7	i
C=CCN1C(=O)C(C)(C)Nc2ccccc21	i	i	i	i	i	i
Brc1ccc(-c2noc(COc3ccc4c(c3)CCC4)n2)o1	i	i	i	i	i	i
CCOc1ccc(OCCn2nnc3ccccc3c2=O)cc1	i	4.57	i	i	i	i
CC(=O)Nc1ccc(/C=N/N2CCCCC2)cc1	135.4	i	i	i	i	i
CC1CCC(NC(=O)COc2ccccc2C(N)=O)CC1 (stereo not drawn)	i	i	i	i	i	i
